Source: paper PMC12673082 (Nature Communications, 2025)
≈ marks a conversion by molar mass, not a printed value.

What was measured:
pdP2X7 = pdP2X7 (Ailuropoda melanoleuca, UniProt G1M6C4); assay: Whole-cell patch clamp, ATP-evoked current, transfected HEK293; type: cell-based, giant panda (Ailuropoda melanoleuca)
rP2X7 = target: T1, rP2X7 (Rattus norvegicus, UniProt Q64663); assay: as above; type: cell-based; settings: HEK293, read-out: inhibition rate
T1 sequence (Q64663 1-595): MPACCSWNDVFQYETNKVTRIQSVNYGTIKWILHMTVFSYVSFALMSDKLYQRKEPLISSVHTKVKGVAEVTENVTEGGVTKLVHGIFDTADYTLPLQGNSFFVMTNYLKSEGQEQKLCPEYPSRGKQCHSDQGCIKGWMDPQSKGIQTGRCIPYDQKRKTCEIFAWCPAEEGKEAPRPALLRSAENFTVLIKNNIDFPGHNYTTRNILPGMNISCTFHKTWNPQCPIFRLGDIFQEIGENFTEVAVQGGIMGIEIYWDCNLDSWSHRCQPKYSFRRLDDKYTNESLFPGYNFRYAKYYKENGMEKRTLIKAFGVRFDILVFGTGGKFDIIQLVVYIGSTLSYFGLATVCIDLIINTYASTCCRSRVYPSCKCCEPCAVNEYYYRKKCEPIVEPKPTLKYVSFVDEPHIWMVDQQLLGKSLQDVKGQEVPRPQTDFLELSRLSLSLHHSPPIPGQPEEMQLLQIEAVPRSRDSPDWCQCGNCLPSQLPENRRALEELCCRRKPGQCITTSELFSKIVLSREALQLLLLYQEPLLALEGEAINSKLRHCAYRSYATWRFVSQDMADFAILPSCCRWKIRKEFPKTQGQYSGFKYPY

hP2X1 = hP2X1 (Homo sapiens, UniProt P51575); assay: as above; type: cell-based; settings: HEK293, read-out: inhibition rate
hP2X3 = hP2X3 (Homo sapiens, UniProt P56373); assay: Nystatin-perforated patch recording, ATP-evoked current, HEK293; type: cell-based; settings: HEK293, read-out: inhibition rate
hP2X4 = hP2X4 (Homo sapiens, UniProt Q99571); assay: as above; type: cell-based; settings: HEK293, read-out: inhibition rate
pdP2X7 F103W = assay: Whole-cell patch clamp, pdP2X7 mutant; type: cell-based, giant panda; settings: pd7F103W, 30 μM
pdP2X7 K297R = assay: Whole-cell patch clamp, pdP2X7 mutant; type: cell-based, giant panda; settings: pd7K297R, 30 μM
pdP2X7 Y298A = assay: Whole-cell patch clamp, pdP2X7 mutant; type: cell-based, giant panda; settings: pd7Y298A, 30 μM
P2rx7+/+ mice = assay: Murine full-thickness wound infection model; type: in vivo, mouse; settings: 7.5 mg/ml, 50 μL s.c. twice daily, 7 days, vs control solvent
Summary of the method: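 WT C57BL/6J mice (8–10 weeks) were anesthetized, their backs shaved and iodine-disinfected, and a 6 mm punch wound made. 20 μL S. aureus (1×10^7 CFU/ml, saline-washed) was applied to the wound. After 24 h of infection, mice were randomized to test compound (7.5 mg/ml, 50 μL) or vehicle (20% sulfobutylether-β-cyclodextrin in saline), given s.c. around the wound twice daily for 7 days. Wound area was imaged daily and quantified. Data are mean ± SEM.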

[1] = Maximal soluble concentration in recording solution; type: physicochemical
pdP2X7 F103A = pdP2X7 F103A (Ailuropoda melanoleuca, UniProt G1M6C4, F104A); settings: pd7 F103A, 10 μM
pdP2X7 M105F = pdP2X7 M105F (Ailuropoda melanoleuca, UniProt G1M6C4, M106F); settings: pd7 M105F, 10 μM
pdP2X7 Y298F = pdP2X7 Y298F (Ailuropoda melanoleuca, UniProt G1M6C4, Y299F); settings: pd7 Y298F, 10 μM
pdP2X7 V312A = pdP2X7 V312A (Ailuropoda melanoleuca, UniProt G1M6C4, V313A); settings: pd7 V312A, 10 μM
pdP2X7 P96G = pdP2X7 P96G (Ailuropoda melanoleuca, UniProt G1M6C4, P97G); assay: cell-based
pdP2X7 P96G, sequence (G1M6C4 2-595 P97G): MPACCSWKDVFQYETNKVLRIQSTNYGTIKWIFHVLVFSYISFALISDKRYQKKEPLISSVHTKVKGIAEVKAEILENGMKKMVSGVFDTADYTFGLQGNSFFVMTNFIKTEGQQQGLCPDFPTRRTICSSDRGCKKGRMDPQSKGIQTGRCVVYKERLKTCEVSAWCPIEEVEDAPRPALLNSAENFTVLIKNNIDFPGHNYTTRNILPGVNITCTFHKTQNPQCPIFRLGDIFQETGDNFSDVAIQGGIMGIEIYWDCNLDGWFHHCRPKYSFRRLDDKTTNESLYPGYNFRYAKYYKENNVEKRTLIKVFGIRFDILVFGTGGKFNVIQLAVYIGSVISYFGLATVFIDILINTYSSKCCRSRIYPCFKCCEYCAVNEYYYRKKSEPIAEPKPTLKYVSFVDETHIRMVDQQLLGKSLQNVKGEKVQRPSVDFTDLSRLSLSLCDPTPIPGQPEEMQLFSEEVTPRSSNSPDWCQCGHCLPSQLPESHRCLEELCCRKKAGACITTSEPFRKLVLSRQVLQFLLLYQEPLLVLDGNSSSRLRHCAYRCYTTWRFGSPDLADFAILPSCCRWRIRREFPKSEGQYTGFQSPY

pdP2X7, sequence (G1M6C4 2-595): as the sequence (G1M6C4 2-595 P97G) above, with G96P counted along it
hP2X3, sequence (P56373 whole entry): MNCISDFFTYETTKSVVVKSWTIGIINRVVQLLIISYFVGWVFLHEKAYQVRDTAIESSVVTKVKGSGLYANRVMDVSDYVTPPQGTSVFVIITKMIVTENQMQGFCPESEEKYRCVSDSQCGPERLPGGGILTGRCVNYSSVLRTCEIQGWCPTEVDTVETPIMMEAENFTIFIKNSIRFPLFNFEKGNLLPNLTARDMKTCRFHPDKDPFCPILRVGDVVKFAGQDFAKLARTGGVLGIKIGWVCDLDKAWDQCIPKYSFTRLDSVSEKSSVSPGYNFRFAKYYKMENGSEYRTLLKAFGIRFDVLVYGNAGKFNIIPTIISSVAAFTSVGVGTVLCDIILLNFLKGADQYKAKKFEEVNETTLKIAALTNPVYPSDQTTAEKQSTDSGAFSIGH
hP2X4, sequence (Q99571 whole entry): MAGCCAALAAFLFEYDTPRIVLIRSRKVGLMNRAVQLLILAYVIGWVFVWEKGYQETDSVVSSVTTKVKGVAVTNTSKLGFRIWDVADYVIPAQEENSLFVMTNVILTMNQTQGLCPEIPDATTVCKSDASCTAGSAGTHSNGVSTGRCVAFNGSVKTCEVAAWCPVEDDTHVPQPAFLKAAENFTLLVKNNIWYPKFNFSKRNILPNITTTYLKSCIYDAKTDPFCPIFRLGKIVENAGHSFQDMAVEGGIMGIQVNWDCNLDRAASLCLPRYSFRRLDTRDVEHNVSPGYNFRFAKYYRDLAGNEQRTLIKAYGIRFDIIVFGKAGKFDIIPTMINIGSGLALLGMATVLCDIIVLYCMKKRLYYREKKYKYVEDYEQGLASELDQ
pdP2X7 Y298F, sequence (G1M6C4 2-606 Y299F): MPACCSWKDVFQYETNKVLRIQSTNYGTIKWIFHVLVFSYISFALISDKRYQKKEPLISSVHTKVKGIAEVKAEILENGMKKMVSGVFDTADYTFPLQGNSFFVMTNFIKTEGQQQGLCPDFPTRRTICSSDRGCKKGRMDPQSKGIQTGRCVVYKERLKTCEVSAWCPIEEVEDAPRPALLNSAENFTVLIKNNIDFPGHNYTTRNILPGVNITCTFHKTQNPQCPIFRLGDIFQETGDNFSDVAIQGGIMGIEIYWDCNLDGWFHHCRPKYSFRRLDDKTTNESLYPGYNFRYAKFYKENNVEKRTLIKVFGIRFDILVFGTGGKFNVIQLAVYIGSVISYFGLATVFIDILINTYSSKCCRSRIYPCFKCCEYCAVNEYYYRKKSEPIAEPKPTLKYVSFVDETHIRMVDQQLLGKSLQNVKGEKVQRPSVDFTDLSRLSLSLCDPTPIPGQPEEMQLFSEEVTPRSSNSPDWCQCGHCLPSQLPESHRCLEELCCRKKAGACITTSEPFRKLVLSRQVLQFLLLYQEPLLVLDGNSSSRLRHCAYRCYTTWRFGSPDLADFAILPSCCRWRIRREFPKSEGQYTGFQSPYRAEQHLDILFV
pdP2X7 F103A, sequence (G1M6C4 2-595 F104A): as the sequence (G1M6C4 2-595 P97G) above, with G96P, F103A counted along it
pdP2X7 M105F, sequence (G1M6C4 2-595 M106F): as the sequence (G1M6C4 2-595 P97G) above, with G96P, M105F counted along it
hP2X1, sequence (P51575 whole entry): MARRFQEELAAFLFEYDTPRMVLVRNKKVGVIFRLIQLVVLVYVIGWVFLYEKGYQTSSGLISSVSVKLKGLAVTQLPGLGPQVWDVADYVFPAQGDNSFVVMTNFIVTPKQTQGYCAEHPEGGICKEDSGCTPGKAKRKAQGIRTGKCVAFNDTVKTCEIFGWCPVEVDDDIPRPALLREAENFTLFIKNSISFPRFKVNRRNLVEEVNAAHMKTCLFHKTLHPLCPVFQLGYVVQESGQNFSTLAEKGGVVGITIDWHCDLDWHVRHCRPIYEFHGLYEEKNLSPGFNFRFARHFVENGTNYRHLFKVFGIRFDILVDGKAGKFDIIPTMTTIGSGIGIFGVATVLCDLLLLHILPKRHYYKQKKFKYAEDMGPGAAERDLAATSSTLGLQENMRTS
pdP2X7 V312A, sequence (G1M6C4 2-595 V313A): as the sequence (G1M6C4 2-595 P97G) above, with G96P, V312A counted along it

C=CC[C@@H]1c2ccc(OC)c(OC)c2CN2CCc3cc4c(cc3[C@H]12)OCO4 [PSFL1191, (13R,13aS)-13-allyl-9,10-dimethoxy-5,8,13,13a-tetrahydro-6H-1,3dioxolo[4,5-g]isoquinolino[3,2-a]isoquinoline]
IC50 (pdP2X7): 0.754 ± 0.018 µM
apparent affinity, times lower than that of JNJ-54175446 (pdP2X7; pdP2X7): 10-20 times
inhibition at 30 µM (rP2X7): 4.94 ± 1.43%
inhibition at 30 µM (hP2X1): -8.35 ± 4.49%
inhibition at 30 µM (hP2X3): 20.6 ± 6.4%
inhibition at 30 µM (hP2X4): -17.6 ± 9%
inhibition rate (pdP2X7 F103W): ≤ 50%
inhibition rate (pdP2X7 K297R): ≤ 50%
inhibition rate (pdP2X7 Y298A): ≤ 50%
wound healing (wound area) (P2rx7+/+ mice): did not influence the wound healing rate
solubility [1]: 30 µM (≈ 11.4 µg/mL)
inhibitory effect on ATP (1 mM)-induced activation (inhibition ratio) (pdP2X7 F103A): significantly attenuated
inhibitory effect on ATP (1 mM)-induced activation (inhibition ratio) (pdP2X7 M105F): significantly attenuated
inhibitory effect on ATP (1 mM)-induced activation (inhibition ratio) (pdP2X7 Y298F): significantly attenuated
inhibitory effect on ATP (1 mM)-induced activation (inhibition ratio) (pdP2X7 V312A): significantly attenuated
IC50 (pdP2X7 P96G): 8.06 µM
